Source: PubChem BioAssay (several laboratories)
CSC inhib – blocks cancer stem cells | cancer stem cell-like cells viability, luminescence | inhibition, % at 7.5 µM | hit rate 1.1% among 300,000; in the data active = inhibition above about 75%; inconclusive = no clear call, values can overlap the other calls; tested in HMLE shEcad cells
Beta apoptosis – blocks beta cell apoptosis; protection from apoptosis, % (concentration not given with the values); hit rate 0.8% among 300,000; AID 435005; INS-1E cytokine-induced death, ATP luminescence, 48 h; percent of positive-control rescue, neutral wells zero;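 active = Every replicate reaches about 75%, or at least half do and their mean reaches it too, limit read from the data; inconclusive = At least half of replicates reach the limit but their mean does not; inactive = Under half of replicates reach the limit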;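 note: 0% = cytokine-treated negative control wells and 100% = positive control rescue; higher means more ATP so stronger rescue from cytokine killing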
SKKanGAS inh – inhibitors of SKKanGAS S. pyogenes growth in kanamycin (SK-promoter or general growth effect) | BacTiter-Glo, 6 h | inhibition, % at 7.5 µM | hit rate 1.3% among 300,000;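 active = mean replicate score, as percent of positive control median, at least 50; inconclusive = mean below 50 but one replicate at or above 50; inactive = mean and every replicate below 50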;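 note: strain carries kanamycin resistance gene driven by streptokinase promoter and grows in 40 µg/ml kanamycin; loss of luminescence reflects streptokinase promoter inhibition or plain growth inhibition; 0% = median of DMSO wells and 100% = positive control at its reference dose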
L major viab – reduces viability of Leishmania major promastigotes | resazurin fluorescence viability | inhibition, % at 10 µM | hit rate 9% among 200,000 | AID 1063; in the data active = inhibition above about 50%;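 note: promastigotes grown with compound for 44 hours at 28 °C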
T cruzi inh – T. cruzi replication inhibition; T. cruzi beta-gal in NIH3T3, luminescence, 90 h; inhibition, % (concentration not given with the values); hit rate 1.4% among 300,000; AID 1885;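 active = mean inhibition across valid replicates above about 55%, limit read from the data; inconclusive = mean below that limit but half or more replicates reach it; inactive = mean below it, under half of replicates reach it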;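 note: signal also drops with host cell toxicity which is not excluded here; 0% = plate median of DMSO wells and 100% = zero luminescence signal; higher percent means less beta-gal luminescence so fewer parasites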
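Test system: β-gal T. cruzi (Tulahuen C4) inside NIH/3T3 cells / Quantity: 5,000 cells/well / Measured by: luminescence from GalScreen with 0.05% NP40, read after 60 min / Medium: DMEM plus 2% FBS / Measure: parasite load inhibition, % / Reagent: Tulahuen C4 trypomastigotes, 5000/well / Schedule: co-culture of at least 90 h after 3 h attachment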
Mdm2-MdmX inh – disrupts the human Mdm2-MdmX interaction; inhibition, % at 8 µM; SaOS-2 split-luciferase Mdm2/MdmX complementation, luminescence; AID 485346; O15151+Q00987; hit rate 3% among 330,000;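 active = inhibition of at least 50% at 8 µM in the primary screen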
Target sequence (O15151 whole entry, looked up): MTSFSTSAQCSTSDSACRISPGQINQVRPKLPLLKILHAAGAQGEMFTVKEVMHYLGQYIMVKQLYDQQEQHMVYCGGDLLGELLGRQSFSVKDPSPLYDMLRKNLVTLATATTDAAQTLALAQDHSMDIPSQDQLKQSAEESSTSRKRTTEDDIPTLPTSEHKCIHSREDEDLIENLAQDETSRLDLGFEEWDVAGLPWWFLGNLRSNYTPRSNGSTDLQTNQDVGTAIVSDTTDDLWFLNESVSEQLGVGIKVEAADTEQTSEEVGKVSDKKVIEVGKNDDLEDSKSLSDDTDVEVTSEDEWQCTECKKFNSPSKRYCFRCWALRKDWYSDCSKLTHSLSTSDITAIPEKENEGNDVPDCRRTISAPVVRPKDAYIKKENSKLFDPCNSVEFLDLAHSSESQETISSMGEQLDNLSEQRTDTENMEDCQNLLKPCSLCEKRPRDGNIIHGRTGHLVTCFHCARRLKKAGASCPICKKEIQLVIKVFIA
Target sequence (Q00987 whole entry, looked up): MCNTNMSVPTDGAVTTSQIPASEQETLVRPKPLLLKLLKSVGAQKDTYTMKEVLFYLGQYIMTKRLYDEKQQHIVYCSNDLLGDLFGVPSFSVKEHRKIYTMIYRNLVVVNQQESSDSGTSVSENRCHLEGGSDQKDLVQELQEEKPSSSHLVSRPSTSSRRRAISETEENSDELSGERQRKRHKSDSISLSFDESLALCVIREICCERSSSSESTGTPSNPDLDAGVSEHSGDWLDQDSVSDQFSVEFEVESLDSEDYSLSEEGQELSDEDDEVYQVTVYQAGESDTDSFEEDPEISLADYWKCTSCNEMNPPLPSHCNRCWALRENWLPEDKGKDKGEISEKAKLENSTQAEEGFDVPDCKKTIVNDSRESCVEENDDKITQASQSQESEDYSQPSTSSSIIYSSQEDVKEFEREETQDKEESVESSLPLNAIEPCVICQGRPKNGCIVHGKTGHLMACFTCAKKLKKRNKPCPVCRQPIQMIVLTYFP
Mdm2-MdmX conf – human Mdm2/MdmX binding inhibition, confirmed; shares compounds with Mdm2-MdmX inh; luminescent assay; inhibition, % at 8 µM; hit rate 55% among 10,000; in the data active = inhibition above about 40%
Full FLuc ctr – full-length luciferase inhibition in Mdm2/MdmX counter-screen | shares compounds with Mdm2-MdmX inh | SaOS-2 full-length luciferase counterscreen, luminescence | inhibition, % at 8 µM | hit rate 77% among 6,200 | AID 504607;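 active = mean inhibition at 8 µM reaching about 37%, which flags the compound as non-specific, limit read from the data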;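 note: p53-null SaOS-2 cells with luciferase driven by a doxycycline-inducible promoter; compound on cells about two nights before reading with doxycycline added after day one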
* hit, by the source's call; ? = inconclusive; . = no result given; + = active, no number. In the library only some 9.4% were active in any assay of this set; here they are far more common.

SMILES	CSC inhib	Beta apoptosis	SKKanGAS inh	L major viab	T cruzi inh	Mdm2-MdmX inh	Mdm2-MdmX conf	others
Cc1ccc(NS(=O)(=O)c2ccc(Cl)c(C(=O)Nc3ccccc3-c3nc4ccccc4[nH]3)c2)cc1C	+	10	?	25	68*	61*	77*	Full FLuc ctr=51*
Cc1cc2c(C)nc(-c3ccccc3)nc2o1	10	-5	-5	-2	-2	-44	.
COCc1cc(=O)[nH]c(Nc2nc3ccc(C)cc3o2)n1	.	80*	70*	99*	59*	78*	8
CC(C)(C)OC(=O)N1Cc2ccccc2C[C@H]1C(=O)NCC(=O)Nc1ccc2c(c1)OCCO2	-8	4	4	.	-5	64*	66*	Full FLuc ctr=67*
CCOc1ccc(-n2c(=O)c3c4c(sc3n(CC(=O)NCc3ccco3)c2=O)CCC4)cc1	2	-2	10	-5	16	73*	0
O=C(Nc1cccc(S(=O)(=O)N2CCCCC2)c1)Nc1ccc(Cl)cc1Cl	65	29	39	60*	45	88*	40
O=C(O)c1cc(C(F)(F)F)nc2c(C(F)(F)F)cccc12	-6	-1	-3	-1	-6	-4	.
Cc1noc(C)c1-c1ccc2ncnc(NCC3CCCCN3C)c2c1 (stereo not given)	13	3	.	.	.	72*	47*	Full FLuc ctr=73*
O=C(NCCc1c[nH]c2ccccc12)c1cnccn1	-2	2	-2	-9	-7	-10	.
Cc1cccc2cc(C(c3nnnn3Cc3ccccc3)N3CCCc4ccccc43)c(=O)[nH]c12 (stereo not given)	.	-7	2	5	5	88*	2
Cc1ccc(OCC(=O)Nc2ccc(S(=O)(=O)N3CCOCC3)cc2)c(C)c1	.	.	-4	.	-19	17	.
NC(=O)CC(NC(=O)c1ccc(Br)cc1)c1ccc(N2CCN(c3ccccc3)CC2)c([N+](=O)[O-])c1 (stereo not given)	-19	.	22	.	5	19	.
Cc1ccc(NC(=S)N2CCC(c3ccc(C)cc3)C2)cc1 (stereo not given)	-2	-4	6	2	-3	-5	.
CC[n+]1c(/C=C/c2c[nH]c3ccccc23)ccc2cc(C)ccc21	.	.	.	100*	.	72*	56*	Full FLuc ctr=73*
CCOc1cc(-c2c(C#N)c(=O)[nH]c3c2c(C)nn3-c2ccc(F)cc2)ccc1O	1	.	14	-8	-6	26	.
COc1ccc(NC(=O)C23CC4CC(C2)CC(n2cnc(Br)n2)(C4)C3)c(OC)c1	.	-5	10	5	4	-9	.
O=C1[C@@H]2Cc3c([nH]c4ccccc34)C(c3ccccc3)N2C(=O)CN1C1CCN(Cc2ccccc2)CC1 (stereo not given in full)	20	12	6	.	?	63*	38	Full FLuc ctr=92*
CCN(c1ccccc1)S(=O)(=O)c1ccc(OC)c(NC(=O)CNC)c1	.	-3	0	7	-13	11	.
Cc1ccc(/C=N/Nc2ccnc3cc(Cl)ccc23)c(C)c1	.	101*	95*	100*	68*	100*	29
Cc1cc(SCC(=O)NN)c2cc(Br)ccc2n1	22	9	5	.	19	45	.
CC1=C(C#N)CCC(=O)N1Cc1ccc(C)cc1	-8	-1	1	14	-14	-5	.
COc1ccc2cc(C)c3nnc(SCC(=O)Nc4nc(-c5ccc(F)cc5)cs4)n3c2c1	17	-7	9	-2	9	86*	25
COC(=O)c1ccc(Cl)c(NS(=O)(=O)c2ccc3c(c2)OCCO3)c1	41	2	6	80*	-7	53*	47*	Full FLuc ctr=55*
C=CC(=O)Nc1ccc(CN2C(=O)N(c3c(Cl)c(OC)cc(OC)c3Cl)Cc3cnc(NCCCCN(CC)CC)nc32)cc1	.	3	.	.	.	71*	45*	Full FLuc ctr=55*
CCOc1ccc2nc(NC(=O)CC3Oc4ccccc4NC3=O)sc2c1 (stereo not given)	-2	9	9	.	6	62*	34	Full FLuc ctr=63*
SMILES	CSC inhib	Beta apoptosis	SKKanGAS inh	L major viab	T cruzi inh	Mdm2-MdmX inh	Mdm2-MdmX conf	others
COc1cccc(CC2(CO)CCN(Cc3ccc(NC(C)=O)cc3)CC2)c1	-4	-5	-12	-6	-38	2	.
Cc1ccc(S(=O)(=O)Nc2nc3ccccc3nc2Nc2cccc(S(=O)(=O)N3CCCC3)c2)cc1	114*	31	66*	17	-8	53*	51*	Full FLuc ctr=93*
O=C(CSc1ccc(Cl)cc1)N1N=CCC1c1ccccc1 (stereo not given)	12	-10	-3	.	13	11	.
Cc1ccc(C(=O)O/N=C(\N)c2ccc(C(F)(F)F)cn2)cc1	.	.	-3	.	4	57*	-16
O=C(c1cc(C(=O)NCCc2ccccc2)c(=O)n(CCc2ccccc2)c1)c1cc(Cl)ccc1O	3	17	6	98*	-15	74*	54*	Full FLuc ctr=61*
CC(C)(CN1CCCC1)NS(=O)(=O)c1ccccc1	-9	-1	-2	.	-2	2	.
COc1cc(Nc2c3c(nc4ccccc24)CCCC3)cc(OC)c1OC	-4	-6	1	66*	41	68*	64*	Full FLuc ctr=76*
O[C@@H]1[C@@H](O)C=C2CCN3Cc4cc5c(cc4[C@H]1C23)OCO5 (stereo not given in full)	6	36	.	.	.	84*	76*	Full FLuc ctr=101*
O=c1[nH]c(SCc2cccc(Cl)c2)nc2[nH]ncc12	20	9	10	-5	-27	-16	.
CC1CCCN(c2ccc(C(=O)Nc3nnc(C4CC4)s3)cc2[N+](=O)[O-])C1 (stereo not given)	27	3	20	1	24	-8	.
CN1CCC(NC(=O)c2cc(-c3cccc(Br)c3)nc3ccccc23)CC1	18	18	-12	.	44	66*	38	Full FLuc ctr=65*
CC(C)n1c(SCC(=O)Nc2nc3c(s2)CCCC3)nc2c1c(=O)n(C)c(=O)n2C	12	8	11	21	-20	60*	36	Full FLuc ctr=40*
COc1ccc(N2CC(NC(=O)c3ccc4ccccc4c3)CC2=O)cc1OC (stereo not given)	-10	16	-3	.	-3	26	.
Cc1ccc(NC(=S)NCCCN2CCOCC2)cc1C	-3	-9	3	.	-16	-23	.
Cc1ccc(CNC(=O)CCC2CCCN(Cc3cccc4cccnc34)C2)o1 (stereo not given)	4	-1	-1	5	46	29	.
Cc1cc(C)c(-c2csc(NC(=O)c3n[nH]c(=O)c4ccccc34)n2)c(C)c1	.	6	31	1	14	60*	62*	Full FLuc ctr=68*
Cc1ccc2c(c1)oc(=O)n2CC(=O)c1ccccc1	-8	-2	5	.	5	19	.
Cc1ccc(N(C(=O)c2csnn2)C(C(=O)NC2CCCCC2)c2ccncc2)cc1 (stereo not given)	-2	-5	15	.	6	6	.
O=C(C1=C[C@@H](c2ccc(C(F)(F)F)cc2)C[C@@H](OCCCCO)O1)N1CCN(Cc2ccc3c(c2)OCO3)CC1	11	.	4	38	36	10	.
O=C(c1c[nH]c2ccccc12)C(O)C(c1ccccc1)N1CCOCC1 (stereo not given)	0	1	-1	0	-1	2	.
